Cneo AK release – Cryptococcus neoformans cell lysis inducers, primary screen, AK release luminescence, single concentration; C. neoformans lysis, adenylate kinase release luminescence, 4 h; normalised: neutral wells 0, clomiphene wells 100; lysis activity, % at 15 µM; 0.2% of 360,000 active;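 active means mean lysis activity across replicates of at least 80%, whatever share of replicates individually reach that level; inactive means mean lysis activity below 80%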
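Material – Cryptococcus neoformans yeast cells · Quantity – 5 × 10^6 yeast cells/mL · Buffer or medium – YPD medium · Compound – single dose · Timing – 4 h static compound exposure, 37 °C, read 1 h post-reagent · Signal – adenylate kinase release luminescence · Read-out basis – lysis from increased AK signal · Benchmarks – Clomiphene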
AF4-AF9 inh – inhibitors of AF4 peptide binding to AF9, primary screen, biochemical, AlphaScreen, biotin-AF4 peptide, FLAG-AF9, single point; Protein AF-9 (Homo sapiens), P42568; inhibition, % at 10 µM; 0.47% of 350,000 active; AID 651704, 2012;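 active means every replicate reaching a set inhibition limit, whatever the replicate mean, cut at about 25% in these data; inconclusive means mean inhibition reaches that limit but some replicates miss it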;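 further: 0% = plate neutral control median and 100% = total signal loss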
Target sequence (P42568 whole entry, looked up): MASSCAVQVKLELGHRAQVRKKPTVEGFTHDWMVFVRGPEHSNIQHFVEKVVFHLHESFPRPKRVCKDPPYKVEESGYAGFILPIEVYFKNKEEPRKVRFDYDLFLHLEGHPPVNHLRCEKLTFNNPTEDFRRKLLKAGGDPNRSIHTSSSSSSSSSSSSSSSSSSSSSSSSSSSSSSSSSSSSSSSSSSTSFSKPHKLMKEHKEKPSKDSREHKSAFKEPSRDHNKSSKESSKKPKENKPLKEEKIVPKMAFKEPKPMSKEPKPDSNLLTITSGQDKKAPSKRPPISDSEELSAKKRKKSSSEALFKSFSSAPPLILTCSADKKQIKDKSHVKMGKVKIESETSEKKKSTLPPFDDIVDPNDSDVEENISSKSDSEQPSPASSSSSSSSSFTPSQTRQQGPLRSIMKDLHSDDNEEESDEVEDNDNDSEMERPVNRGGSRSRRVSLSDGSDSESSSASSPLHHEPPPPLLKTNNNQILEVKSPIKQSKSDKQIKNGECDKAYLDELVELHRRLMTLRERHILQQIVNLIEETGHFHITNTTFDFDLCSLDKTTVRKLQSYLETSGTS
S100A4 MyoIIA – inhibitors of S100A4-myosin IIA peptide binding, primary screen, biochemical, fluorescence polarization, TAMRA-MyoIIA peptide; inhibition, % at 10.7 µM; 0.14% of 360,000 active;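 active means mean inhibition of at least 70% across replicates, with every replicate also reaching that level; inconclusive means mean inhibition reaches 70% but some replicates fall short; inactive means mean inhibition below 70%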
Target sequence (P26447 whole entry, looked up): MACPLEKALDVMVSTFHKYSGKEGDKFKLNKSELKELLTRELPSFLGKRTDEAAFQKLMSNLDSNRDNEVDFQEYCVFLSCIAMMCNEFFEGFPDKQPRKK
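Material: S100A4 monomer protein / Buffer or medium: 50 mM HEPES pH 7.2, 10 mM CaCl2, 100 mM KCl / Times: 5 min incubation before reading / Benchmarks: neutral control DMSO, positive control TFP / Reagent: labelled myosin peptide probe, 5 nM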
DENV2 CPE rescue – inhibitors of DENV2 cytopathic effect, primary screen, cell-based, plate reader, single concentration; 1.7% of 350,000 active; DENV2-infected cells, cytopathic effect rescue; AID 651640, 2012; CPE inhibition, % at 9.99 µM; in the data active means CPE inhibition above about 20%, passing the limit was not always enough; inconclusive means no clear call, values can overlap the other calls; tested in BHK-21 cells;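 further: 0% = median of neutral control wells and 100% = median of positive control wells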
PfHsp90 set2 – growth inhibition of PfHsp90-expressing yeast, primary screen, antimalarial PfHsp90 inhibitor project, S. cerevisiae, BacTiter-Glo luminescence, single point, set 2; BacTiter-Glo ATP, 48 h; yeast lacking PDR1 and PDR3 efflux regulators; inhibition, % at 9.4 µM; 0.32% of 310,000 active; AID 504621, 2011;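 active means every replicate shows inhibition above about 80%, whatever the replicate mean, limit read from the data; inconclusive means mean inhibition reaches the set limit but some replicate falls short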;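 further: 0% = DMSO neutral controls and 100% = 20 µM radicicol positive controls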
Ecoli rRNA inh – reduced GFP signal of wild-type E. coli, primary screen, bacterial rRNA inhibitor project, GFP/RFP fluorescence, OD600, single point | E. coli WT GFP vs humanized-ribosome RFP mutants, 24 h; active compounds read low; DMSO median 0, no signal -100 | GFP signal change (wild-type ribosome), % (test concentration not listed) | 1.6% of 350,000 active | AID 720706, 2013;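 active means significant combined selectivity score with lowered wild-type GFP, culture density cut under 30%, mutant RFP and density less affected; inactive means any of these conditions unmet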
An asterisk follows results filed as active; ? = inconclusive; nt = no result given. This is a sample that favours compounds with a hit; in the whole collection about 3.2% have one here.

SMILES | Cneo AK release | AF4-AF9 inh | S100A4 MyoIIA | DENV2 CPE rescue | PfHsp90 set2 | Ecoli rRNA inh
COc1ccc(-c2csc(CCn3nc(C)cc3C)n2)cc1OC | -1 | -18 | -5 | 18 | 2 | 2
C[C@@H]1CN([C@@H](C)CO)C(=O)Cc2cc(NC(=O)Cc3cn(C)c4ccccc34)ccc2O[C@@H]1CN(C)C(=O)NC1CCCCC1 | -2 | 2 | 2 | 10 | nt | -2
O=C(COc1ccc2c(c1)OCO2)Nc1ccccc1F | -3 | -3 | 5 | 2 | 5 | 7
O=C(NCC[C@@H]1CC[C@H](NC(=O)c2ccc3c(c2)OCO3)[C@@H](CO)O1)Nc1cc(F)ccc1F | -3 | 3 | -4 | 5 | nt | -3
CCOc1ccccc1C(=O)NCC(=O)OCCCOC(=O)CNC(=O)c1ccccc1OCC | 2 | 0 | -12 | 3 | -8 | -9
Cc1ccc(S(=O)(=O)Nc2cccc3c2O[C@H](CN(C)Cc2ccc(C(=O)O)cc2)[C@@H](C)CN([C@@H](C)CO)C3=O)cc1 | -1 | 1 | -5 | 13 | nt | 4
Cc1[nH]c(N=Nc2ccccc2)nc1N=Nc1ccccc1 | nt | 0 | 0 | 2 | 104* | -50
C[C@@H]1CN([C@@H](C)CO)C(=O)Cc2cc(NC(=O)Nc3ccccc3)ccc2O[C@H]1CN(C)C(=O)Nc1ccc2c(c1)OCO2 | -10 | 4 | 1 | 4 | nt | -2
O=C(Nc1cccc(C(=O)O)c1)/C(=C\c1ccccc1)NC(=O)c1ccco1 | -1 | 0 | 3 | 27* | nt | 13
CCn1ncc(/C=C/C(=O)Nc2c(C)nn(CC)c2C)c1C | 0 | nt | nt | nt | -7 | nt
CC(C)=C[C@@H]1C[C@H](C)[C@H]2CC[C@H](C)c3c(O[C@@H]4O[C@@H](C)[C@@H](O)[C@@H](O)[C@@H]4O)c(O)c(C)c1c32 | 5 | nt | nt | nt | 105* | nt
C[C@H]1CN([C@@H](C)CO)C(=O)c2c(c3ccccc3n2C)-c2ccccc2CO[C@@H]1CN(C)C(=O)Nc1ccc(-c2ccccc2)cc1 | nt | -1 | 1 | 9 | nt | 5
Cc1noc(C)c1NC(=O)N(C)C[C@@H]1OCCCC[C@H](C)Oc2ccc(NC(=O)c3ccncc3)cc2C(=O)N([C@H](C)CO)C[C@H]1C | 0 | -5 | -15 | -4 | nt | 2
CCc1ccc(S(=O)(=O)N(C(=O)c2ccncc2)c2ccc(OC(=O)c3ccncc3)cc2)cc1 | -5 | nt | nt | nt | 101* | nt
CCC(=O)N1CC2(CCN(C(=O)NC(C)C)CC2)c2c(n(C)c3cc(OC)ccc23)[C@@H]1CO | nt | 0 | 3 | 2 | nt | -3
C[C@H]1CN([C@@H](C)CO)C(=O)c2cccc(NC(=O)Nc3cccc4ccccc34)c2O[C@H]1CN(C)C(=O)Nc1ccc(C(F)(F)F)cc1 | nt | 2 | 7 | 32* | nt | 0
C[C@@H]1CCCCO[C@@H](CN(C)CC2CC2)[C@H](C)CN([C@H](C)CO)C(=O)c2cc(NC(=O)CCC(F)(F)F)ccc2O1 | nt | -1 | 7 | -4 | nt | 1
C[C@@H]1CN([C@@H](C)CO)C(=O)Cc2cc(NC(=O)Nc3cccc4ccccc34)ccc2O[C@H]1CN(C)C(=O)NC1CCCCC1 | -3 | 5 | -4 | 25* | nt | -8
COc1ccccc1S(=O)(=O)N(C)C[C@@H]1Oc2cc(C#CCC(C)C)ccc2S(=O)(=O)N([C@@H](C)CO)C[C@@H]1C | 39 | 4 | 0 | -7 | nt | -1
CCN1CCN(CCC(=O)Nc2ccc(Br)c(C)c2)CC1 | 1 | 1 | -2 | 23* | -14 | 15
Cc1ccc(-n2c(SCC(=O)NC3CCS(=O)(=O)C3)nc3ccccc3c2=O)c(C)c1 (configuration not stated) | -3 | 2 | -4 | 38* | nt | -1
Cc1noc(C)c1S(=O)(=O)Nc1ccc2c(c1)C(=O)N([C@H](C)CO)C[C@@H](C)[C@H](CN(C)C(=O)Nc1ccccc1)OCCCC[C@@H](C)O2 | -6 | 5 | -36 | 2 | nt | -1
CC1(C(=O)NS(=O)(=O)c2cccc(Cl)c2)CCN1C(=O)C1(c2ccc(Cl)cc2)CC1 (configuration not stated) | -13 | -5 | -2 | 2 | nt | -5
CCN(CC)CC(=O)Nc1sc(C)c(C)c1C(=O)c1ccc(C)cc1 | 1 | 20 | 1 | -1 | -8 | -24*
Cc1ccc(S(=O)(=O)Nc2cccc3c2O[C@H](CN(C)S(=O)(=O)c2ccc(Cl)cc2)[C@H](C)CN([C@H](C)CO)C3=O)cc1 | nt | -2 | 1 | 7 | nt | 0
SMILES | Cneo AK release | AF4-AF9 inh | S100A4 MyoIIA | DENV2 CPE rescue | PfHsp90 set2 | Ecoli rRNA inh
C[C@H]1CCCCO[C@H](CN(C)C(=O)CCCN(C)C)[C@@H](C)CN([C@@H](C)CO)C(=O)c2cc(NC(=O)Cc3ccccc3)ccc2O1 | 2 | -3 | 4 | 29* | nt | 3
O=C(C[C@@H]1CC[C@@H]2[C@H](COC[C@H](O)CN2C(=O)c2ccccc2)O1)Nc1ccc(-c2ccccc2)cc1 | -1 | 0 | 2 | 44* | nt | 0
CO[C@@H]1CN(C)C(=O)c2ccc(NC(=O)NC(C)C)cc2OC[C@@H](C)N(Cc2ccccn2)C[C@H]1C | nt | -2 | -14 | 13 | nt | -1
CCCC[C@@H]1CNCCN1CCc1cccc2ccccc12 | 5 | 11 | -1 | ? | 12 | -20*
O=C(Nc1ccccc1F)N[C@@H]1C=C[C@H](CC(=O)N2CCCCC2)O[C@H]1CO | -1 | -1 | 2 | -2 | nt | 0
CO[C@H]1CN(C)C(=O)c2ccc(NC(C)=O)cc2OC[C@H](C)N(C(=O)C2CCCCC2)C[C@@H]1C | 0 | 2 | -3 | 9 | nt | 0
COC(=O)c1c(C)nc(C)c(C(=O)OC)c1-c1ccsc1 | -1 | nt | -4 | 1 | nt | -40*
CCCc1c(C(=O)Nc2ccc(OC)cc2)cnn1-c1ccccc1 | 8 | -2 | -7 | ? | 27 | -24*
O/N=C(/CCc1ccccc1)c1ccc2c(c1)OCCO2 | -1 | 8 | -4 | 8 | -21 | -25*
COc1ccc(CN(C)C[C@H]2OCCCC[C@@H](C)Oc3ccc(NC(=O)Nc4ccc5c(c4)OCO5)cc3C(=O)N([C@H](C)CO)C[C@H]2C)cc1 | 2 | 23 | 120* | 10 | nt | nt
O=C(NCC[C@@H]1CC[C@H](NS(=O)(=O)c2cccc(F)c2)[C@H](CO)O1)Nc1cc(F)ccc1F | 0 | -3 | 8 | 5 | nt | -6
COc1cccc(-c2ccc3c(c2)[C@@H]2[C@@H](CCN2C(=O)Nc2ccccc2OC)[C@@H](CO)N3C)c1 | 4 | -1 | -7 | 29* | nt | -9
COc1cccc(NC(=O)N[C@H]2C=C[C@H](CC(=O)N3CCN(C)CC3)O[C@@H]2CO)c1 | -4 | 4 | -9 | -6 | nt | -1

Screening data: PubChem, Broad Institute
